In ChEMBL document CHEMBL5365542, “Difluoromethyl-1,3,4-oxadiazoles Are Selective, Mechanism-Based, and Essentially Irreversible Inhibitors of Histone Deacetylase 6” (J Med Chem, 2023) one finds inhibition and IC50 data, which are given here for eleven compounds.

Assay [1] addresses Histone deacetylase 3/Nuclear receptor corepressor 2 (HDAC3/NCoR2) (Homo sapiens) (UniProt O15379+Q9Y618). In words: Inhibition of C-terminal His-tagged human HDAC3 (1 to 428 residues)/N-terminal GST tagged human NcoR2 (395 to 489 residues) expressed in Sf9 insect cells using Z-Lys(Ac)-AMC as fluorogenic substrate at 10 uM preincubated for 60 mins followed by substrate addition and measured after 90 mins by microplate reader analysis relative to control. The conditions noted are these: time 150.0 min. Put shortly:
(§1)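 Human recombinant enzyme was preincubated with 3-fold inhibitor dilutions for 60 min at 25 °C in Tris-HCl pH 8.0 buffer with BSA. ZMAL (75 μM solution) was then added, and the mix was incubated 90 min at 37 °C (max 1% DMSO). Trypsin was added for 30 min at 37 °C, and fluorescence was read at ex 355/em 460. Tested at least twice in duplicate.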

Assay [2] concerns the target T1, Protein deacetylase HDAC6 (Homo sapiens, UniProt Q9UBN7).
T1 sequence (Q9UBN7 whole entry): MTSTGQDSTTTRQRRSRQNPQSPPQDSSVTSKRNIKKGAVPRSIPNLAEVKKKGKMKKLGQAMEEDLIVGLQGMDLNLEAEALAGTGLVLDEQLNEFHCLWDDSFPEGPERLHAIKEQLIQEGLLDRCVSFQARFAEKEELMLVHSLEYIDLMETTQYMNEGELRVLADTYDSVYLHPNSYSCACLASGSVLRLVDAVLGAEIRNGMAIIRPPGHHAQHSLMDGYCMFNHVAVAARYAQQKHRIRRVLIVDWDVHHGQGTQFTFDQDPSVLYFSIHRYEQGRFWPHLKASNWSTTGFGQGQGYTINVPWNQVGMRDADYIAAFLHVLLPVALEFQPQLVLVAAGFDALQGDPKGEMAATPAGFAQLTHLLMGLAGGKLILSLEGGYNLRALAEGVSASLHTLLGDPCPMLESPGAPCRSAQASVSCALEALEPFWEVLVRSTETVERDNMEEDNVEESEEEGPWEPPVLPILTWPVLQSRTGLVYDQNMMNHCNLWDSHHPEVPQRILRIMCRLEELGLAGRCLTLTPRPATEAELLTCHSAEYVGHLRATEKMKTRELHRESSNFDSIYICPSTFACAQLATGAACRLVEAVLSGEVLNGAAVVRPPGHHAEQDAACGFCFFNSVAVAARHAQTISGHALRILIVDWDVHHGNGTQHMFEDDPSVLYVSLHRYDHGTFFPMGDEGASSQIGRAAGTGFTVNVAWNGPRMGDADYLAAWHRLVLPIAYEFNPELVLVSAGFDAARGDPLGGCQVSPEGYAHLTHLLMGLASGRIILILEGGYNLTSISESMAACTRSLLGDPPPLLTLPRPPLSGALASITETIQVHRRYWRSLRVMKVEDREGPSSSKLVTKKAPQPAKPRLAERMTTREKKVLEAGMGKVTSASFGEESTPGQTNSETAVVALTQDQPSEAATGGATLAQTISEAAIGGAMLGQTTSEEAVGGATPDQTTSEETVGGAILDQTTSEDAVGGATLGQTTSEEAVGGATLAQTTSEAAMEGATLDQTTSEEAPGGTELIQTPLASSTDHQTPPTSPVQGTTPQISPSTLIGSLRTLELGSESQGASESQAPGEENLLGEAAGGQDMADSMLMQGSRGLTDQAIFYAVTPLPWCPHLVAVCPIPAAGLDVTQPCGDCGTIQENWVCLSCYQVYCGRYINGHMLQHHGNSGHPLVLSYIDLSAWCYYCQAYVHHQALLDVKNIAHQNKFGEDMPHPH
The assay is described as follows: Inhibition of N-terminal GST tagged human recombinant HDAC6 (1 to 1215 residues) expressed in Sf9 insect cells using Z-Lys(Ac)-AMC as fluorogenic substrate preincubated for 60 mins followed by substrate addition and measured after 90 mins by microplate reader analysis.

Assay [3] deals with Histone deacetylase 2 (Homo sapiens) (UniProt Q92769). The assay is described as follows: Inhibition of C-terminal 6His-tagged human recombinant HDAC2 (1 to 488 residues) expressed in Sf9 insect cells using Z-Lys(Ac)-AMC as fluorogenic substrate at 10 uM preincubated for 60 mins followed by substrate addition and measured after 90 mins by microplate reader analysis relative to control. Conditions: time 150.0 min. The method, boiled down: as §1
Histone deacetylase 2 (Homo sapiens), sequence (Q92769 whole entry, the tested form may be a part): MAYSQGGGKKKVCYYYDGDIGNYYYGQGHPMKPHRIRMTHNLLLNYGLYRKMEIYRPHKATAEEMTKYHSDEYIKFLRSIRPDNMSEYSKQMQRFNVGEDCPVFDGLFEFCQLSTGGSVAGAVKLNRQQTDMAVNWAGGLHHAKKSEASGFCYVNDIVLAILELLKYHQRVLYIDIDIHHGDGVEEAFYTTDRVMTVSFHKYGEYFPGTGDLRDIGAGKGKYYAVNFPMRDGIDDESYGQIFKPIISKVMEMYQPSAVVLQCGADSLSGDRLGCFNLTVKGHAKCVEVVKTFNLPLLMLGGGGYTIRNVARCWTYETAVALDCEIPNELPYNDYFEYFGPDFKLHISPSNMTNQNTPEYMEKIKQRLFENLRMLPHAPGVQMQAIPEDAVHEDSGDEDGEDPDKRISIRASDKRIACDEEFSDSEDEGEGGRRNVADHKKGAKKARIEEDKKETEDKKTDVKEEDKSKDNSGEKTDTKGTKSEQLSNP

The target of assay [4] is Histone deacetylase 1 (Homo sapiens) (UniProt Q13547). The assay is described as follows: Inhibition of C-terminal 6His/FLAG tagged human recombinant HDAC1 (1 to 482 residues) […] expressed in Sf9 insect cells using Z-Lys(Ac)-AMC as fluorogenic substrate at 10 uM preincubated for 60 mins followed by substrate addition and measured after 90 mins by microplate reader analysis relative to control. The conditions noted are these: time 150.0 min. Put shortly:
as §1

For assay [5], the target named is Histone deacetylase 4 (Homo sapiens) (UniProt P56524). The assay is described as follows: Inhibition of N-terminal GST-tagged/C-terminal His-tagged human HDAC4 (627 to 1084 residues) expressed in Sf9 insect cells using Boc-Lys(Tfa)-AMC as fluorogenic substrate at 10 uM preincubated for 60 mins followed by substrate addition and measured after 90 mins by microplate reader analysis relative to control. Conditions: time 150.0 min. Put shortly: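 Recombinant human HDAC4 was preincubated with inhibitor for 60 min at 25 °C in Tris-HCl pH 8.0/BSA buffer. Boc-Lys(Tfa)-AMC (42.86 μM solution) was then added for 90 min at 37 °C, followed by trypsin for 30 min at 37 °C. Fluorescence was read at ex 355/em 460. Tested at least twice in duplicate.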
Histone deacetylase 4 (Homo sapiens), sequence (P56524 whole entry, the tested form may be a part): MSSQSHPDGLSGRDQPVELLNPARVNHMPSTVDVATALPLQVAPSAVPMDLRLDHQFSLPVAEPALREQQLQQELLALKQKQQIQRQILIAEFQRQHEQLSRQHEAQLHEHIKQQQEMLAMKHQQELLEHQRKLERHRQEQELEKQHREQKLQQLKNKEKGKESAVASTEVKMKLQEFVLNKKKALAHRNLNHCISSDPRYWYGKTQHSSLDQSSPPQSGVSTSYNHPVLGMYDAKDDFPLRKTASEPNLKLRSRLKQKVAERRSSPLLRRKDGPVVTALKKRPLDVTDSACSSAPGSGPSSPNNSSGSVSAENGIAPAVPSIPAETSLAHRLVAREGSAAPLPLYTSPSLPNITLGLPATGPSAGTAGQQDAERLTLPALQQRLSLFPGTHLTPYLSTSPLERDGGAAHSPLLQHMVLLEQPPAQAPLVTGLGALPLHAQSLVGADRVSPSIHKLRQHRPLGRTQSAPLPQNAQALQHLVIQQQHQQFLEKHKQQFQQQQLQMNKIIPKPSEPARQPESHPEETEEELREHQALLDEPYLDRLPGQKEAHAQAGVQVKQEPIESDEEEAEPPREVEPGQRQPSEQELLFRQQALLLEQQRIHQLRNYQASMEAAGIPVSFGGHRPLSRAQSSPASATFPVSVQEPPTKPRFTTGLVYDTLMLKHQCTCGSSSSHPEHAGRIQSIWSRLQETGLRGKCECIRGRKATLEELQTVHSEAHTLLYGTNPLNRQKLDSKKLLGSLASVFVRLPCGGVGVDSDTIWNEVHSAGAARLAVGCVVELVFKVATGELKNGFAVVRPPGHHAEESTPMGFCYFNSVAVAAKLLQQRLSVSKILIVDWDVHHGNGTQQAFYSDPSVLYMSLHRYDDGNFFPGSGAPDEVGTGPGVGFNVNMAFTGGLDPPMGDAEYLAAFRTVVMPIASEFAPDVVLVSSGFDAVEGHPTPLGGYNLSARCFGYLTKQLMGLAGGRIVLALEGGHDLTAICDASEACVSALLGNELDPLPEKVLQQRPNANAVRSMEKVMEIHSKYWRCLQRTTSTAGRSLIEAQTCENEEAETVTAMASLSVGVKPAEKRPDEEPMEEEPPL

The target in assay [6] is T2, Protein deacetylase HDAC6 (Homo sapiens) (UniProt Q9UBN7).
T2 sequence (whole entry): T1 sequence (Q9UBN7 whole entry)
In words: Inhibition of N-terminal GST tagged human recombinant HDAC6 (1 to 1215 residues) expressed in Sf9 insect cells using Z-Lys(Ac)-AMC as fluorogenic substrate at 10 uM preincubated for 60 mins followed by substrate addition and measured after 90 mins by microplate reader analysis relative to control. Conditions: time 150.0 min. Put shortly:
as §1

Histone deacetylase 1 (Homo sapiens), sequence (Q13547 whole entry, the tested form may be a part): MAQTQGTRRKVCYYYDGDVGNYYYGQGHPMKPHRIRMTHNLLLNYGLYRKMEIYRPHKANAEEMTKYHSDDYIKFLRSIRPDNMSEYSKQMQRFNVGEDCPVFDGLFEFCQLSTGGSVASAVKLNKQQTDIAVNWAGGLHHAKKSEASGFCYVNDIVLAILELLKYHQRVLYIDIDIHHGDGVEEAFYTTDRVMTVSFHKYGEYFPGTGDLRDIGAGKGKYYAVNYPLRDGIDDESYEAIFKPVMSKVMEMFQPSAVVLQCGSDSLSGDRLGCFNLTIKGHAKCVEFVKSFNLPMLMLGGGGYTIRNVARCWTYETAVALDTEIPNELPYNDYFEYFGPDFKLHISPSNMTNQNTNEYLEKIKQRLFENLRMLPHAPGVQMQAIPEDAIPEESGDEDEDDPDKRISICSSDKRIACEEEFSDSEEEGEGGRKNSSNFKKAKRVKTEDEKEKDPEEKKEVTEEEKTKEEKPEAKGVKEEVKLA

Take `COc1ccc(CNc2ncc(-c3nnc(C(F)F)o3)cn2)cc1`: the inhibition in assay [1], in assay [3], in assay [4] and in assay [5] was less than 15% throughout. Besides, the IC50 in assay [2] worked out at 337 nM.

`CN(C)c1ccc(C(=O)N(CC(=O)NCc2ccccc2)Cc2ccc(-c3nnc(C(F)F)o3)cc2)cc1`: the inhibition in assay [1] was less than 15%; in assay [3] it was less than 15%; in assay [6], 27%; in assay [4] it was less than 15%; in assay [5] it was less than 15%.

Consider `FC(F)c1nnc(-c2ccccc2)o1`, for which the inhibition in assay [1], in assay [3], in assay [6], in assay [4] and in assay [5] was less than 15% in each case.

With `FCc1nnc(-c2cnc(NCc3ccccc3)nc2)o1`, the inhibition in assay [6] was found to be 54%.

For the compound `Cc1ccc(-c2nnc(C(F)F)o2)cn1`, the inhibition is less than 15% in assay [1]; less than 15% in assay [3]; 39% in assay [6]; less than 15% in assay [4]; less than 15% in assay [5].

Consider `NNC(=O)c1cnc(NCc2ccccc2)nc1`, for which the inhibition in assay [6] was found to be 30%.

With `FC(F)c1nnc(-c2cncnc2)o1`, the inhibition in assay [1] was less than 15%; in assay [3], less than 15%; in assay [6], 56%; in assay [4] it was less than 15%; in assay [5] it was less than 15%.

`CCCCN(Cc1ccc(-c2nnc(C(F)F)o2)cc1)C(=O)Nc1ccccc1`: the inhibition is less than 15% in assay [1]; less than 15% in assay [3]; 76% in assay [6]; less than 15% in assay [4]; less than 15% in assay [5].

For the compound `O=C(NNC(=O)C(F)F)c1cnc(NCc2ccccc2)nc1`, in assay [6], the inhibition was less than 15%.

With `CCCCN(Cc1ccc(-c2nnc(C(F)F)o2)cc1)C(=O)c1ccccc1`, the inhibition is less than 15% in assay [1]; less than 15% in assay [3]; 75% in assay [6]; less than 15% in assay [4]; less than 15% in assay [5].

Regarding `Cc1nnc(-c2cnc(NCc3ccccc3)nc2)o1`, the inhibition in assay [6] was less than 15%.

The inhibition is the relative decrease from the control value, in per cent. One may read the IC50 as the concentration that inhibits the measured activity by half.
